PDI inh: inhibitors of human PDI, primary screen, biochemical, turbidity, single point, plate reader | inhibition, % at 10 µM | AID 588391, 2011 | PDI insulin aggregation turbidity, A650, 90 min | actives 0.052% (n = 350,000) | Protein disulfide-isomerase (Homo sapiens), P07237;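 active = mean inhibition across replicates of 30% or more, whatever share of single replicates reach that level; inconclusive = mean inhibition below 30% while every single replicate reaches 30%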
RAD52 anneal inh: RAD52 DNA annealing inhibitors, primary screen, biochemical, FRET, single point, set 2; recombinant RAD52 DNA annealing, FRET fluorescence; inhibition, % at 18.7 µM; actives 0.46% (n = 360,000);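 active = every replicate showing at least 50% inhibition; inconclusive = mean inhibition at least 50% but not in every replicate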
ERp5 inh: inhibitors of ERp5-driven insulin aggregation, primary screen, biochemical, turbidity, absorbance 650 nm, single point. AID 651711, 2012. actives 0.05% (n = 350,000). 90 min. inhibition, % at 9.99 µM;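 active = mean replicate inhibition above about 25%, with every replicate also reaching it, limit read from the data, passing the limit was not always enough; inconclusive = only one of those two criteria met; inactive = neither criterion met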
RAD54 branch: inhibitors of human RAD54 branch migration, primary screen, biochemical, fluorescence, single point. RAD54 Holliday junction branch migration, FAM/BHQ fluorescence. actives 0.14% (n = 360,000). DNA repair and recombination protein RAD54-like (Homo sapiens), Q92698. inhibition, % at 10.4 µM;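 active = mean normalized replicate activity at least 40 and at least half of replicates scoring 40 or more; inconclusive = only one of the two criteria met; inactive = mean below 40 and under half of replicates reaching 40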;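 note: inhibitors cause a drop in the FAM fluorescence signal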
Target sequence (Q92698 whole entry, looked up): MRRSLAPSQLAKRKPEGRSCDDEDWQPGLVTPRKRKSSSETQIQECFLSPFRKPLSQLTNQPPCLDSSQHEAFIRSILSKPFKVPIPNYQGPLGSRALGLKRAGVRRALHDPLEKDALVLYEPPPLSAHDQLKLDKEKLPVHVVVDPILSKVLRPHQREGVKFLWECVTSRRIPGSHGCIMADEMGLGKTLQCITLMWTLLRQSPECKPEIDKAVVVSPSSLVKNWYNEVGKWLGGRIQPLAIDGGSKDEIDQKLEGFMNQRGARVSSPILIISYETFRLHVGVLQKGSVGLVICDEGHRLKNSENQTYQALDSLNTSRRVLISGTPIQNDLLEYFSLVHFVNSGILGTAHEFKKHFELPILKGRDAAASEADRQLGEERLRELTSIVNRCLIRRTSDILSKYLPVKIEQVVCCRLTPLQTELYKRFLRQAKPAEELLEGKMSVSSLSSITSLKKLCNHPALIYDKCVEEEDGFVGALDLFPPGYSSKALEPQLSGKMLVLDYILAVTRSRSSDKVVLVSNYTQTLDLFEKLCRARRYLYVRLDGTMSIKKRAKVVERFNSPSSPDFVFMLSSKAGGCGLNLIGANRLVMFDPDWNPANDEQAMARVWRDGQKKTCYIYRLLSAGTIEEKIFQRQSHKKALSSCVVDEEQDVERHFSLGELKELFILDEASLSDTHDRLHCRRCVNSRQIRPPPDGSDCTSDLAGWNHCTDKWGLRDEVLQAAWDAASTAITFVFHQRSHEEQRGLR
CAL PDZ FP-1: untagged CAL PDZ binding inhibitors, primary screen, biochemical, fluorescence polarization, HTS. Golgi-associated PDZ and coiled-coil motif-containing protein (Homo sapiens), Q9HD26. purified CAL PDZ, TMR-peptide fluorescence polarization, 1 h. inhibition, % at 24.9 µM. actives 0.92% (n = 300,000);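 active = mean inhibition of at least 30% with at least half of replicates also reaching 30%; inconclusive = no clear call, values can overlap the other calls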
CAL PDZ FP-2: CAL PDZ peptide-binding inhibitors, primary screen, biochemical, fluorescence polarization, Cer-tagged CAL PDZ, HTS. purified CAL PDZ, TMR-peptide fluorescence polarization, 1 h. Golgi-associated PDZ and coiled-coil motif-containing protein (Homo sapiens), Q9HD26. AID 504414, 2011. inhibition, % at 20 µM. actives 0.02% (n = 330,000);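 active = highest replicate inhibition of at least 40%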
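Material: tagged CAL PDZ domain; buffer or medium: 25 mM sodium phosphate pH 7.4, 150 mM NaCl, TCEP, IgG, Thesit; compound dosing: single point, 20 µM; schedule: 1 h incubation at room temperature before polarization reading; measured by: FP readout, S and P plane fluorescence; read-out basis: percent inhibition from loss of millipolarization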
DNA binding: DNA binding of candidate compounds, dose response, artefact control for RAD54 inhibitor project, biochemical, fluorescence polarization, cherry-pick; shares compounds with RAD54 branch; actives 8% (n = 460); Acridine orange-DNA displacement, 20 min; AC50, µM (top dose mostly 35 µM); AID 651673, 2012;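 active = signal drop giving an AC50 within twice the top valid tested concentration of each sample, actives reach about 35 µM in these data; inactive = activity opposite to expected, plus the rest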;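 note: polarization loss reports compound binding to salmon sperm DNA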
RAD52 DNA ctr: DNA-binding compounds via dye displacement, dose response, artefact control for RAD52 inhibitor project, biochemical, fluorescence polarization, cherry-pick. shares compounds with RAD52 anneal inh. Salmon sperm DNA/acridine orange FP displacement. AC50, µM. actives 8% (n = 1,000);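 active = fitted half-maximal concentration for signal loss at or below twice the highest dose tested, in every separate run, actives reach about 64 µM in these data; inconclusive = runs disagree, or flat partial signal loss, or poor fit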
Large screens that a line does not name were inactive (follow-up assays come after a bar, where shown). Hits are enriched below; roughly 1% of the tested compounds scored in any of these assays.

CN(C)CCCN(C(=O)c1ccc([N+](=O)[O-])o1)c1nc2cc3c(cc2s1)OCO3	RAD52 anneal inh 75, RAD54 branch inconclusive (no result: CAL PDZ FP-1) | DNA binding inactive | RAD52 DNA ctr inconclusive
O=C(C[C@@H]1CC[C@@H]2[C@H](COC[C@@H](O)CN2C(=O)Nc2cccc(F)c2)O1)NCCCN1CCOCC1	none (no result: PDI inh, CAL PDZ FP-1, CAL PDZ FP-2)
CCN(CC)CCNc1ccc(CO)c2sc3ccccc3c(=O)c12	RAD52 anneal inh 54, RAD54 branch 100 | DNA binding 29µM | RAD52 DNA ctr 22µM
Cc1ccc(-c2nc(NCCCN(C)C)c3ccccc3n2)cc1	RAD52 anneal inh 84, RAD54 branch 83 (no result: CAL PDZ FP-1, CAL PDZ FP-2) | DNA binding inactive | RAD52 DNA ctr inactive
CN(C)CC(=O)Nc1ccc2c(c1)[C@H]1C[C@@H](CC(=O)NCC3CC3)O[C@H](CO)[C@H]1O2	none (no result: PDI inh, CAL PDZ FP-1, CAL PDZ FP-2)
CN(C)CCNC(=O)c1cccc(-c2cnc3c(NC=O)cc(-c4ccc(S(C)(=O)=O)cc4)cn23)c1	RAD52 anneal inh 96, RAD54 branch 65 (no result: CAL PDZ FP-1, CAL PDZ FP-2) | DNA binding inactive | RAD52 DNA ctr inactive
COCC(=O)N(C)C[C@H]1Oc2cc(-c3cccnc3)ccc2S(=O)(=O)N([C@H](C)CO)C[C@H]1C	none (no result: PDI inh, CAL PDZ FP-1, CAL PDZ FP-2)
COc1cc(C(=O)NC2CCN(C)CC2)ccc1Nc1ncc2c(n1)N(C1CCCCC1)CCC(=O)N2C	RAD52 anneal inh 97, RAD54 branch 78 | DNA binding inactive | RAD52 DNA ctr inactive
C[C@H](NC(=O)C[C@@H]1CC[C@H](NC(=O)C2CCC2)[C@H](CO)O1)c1ccccc1	none (no result: PDI inh, CAL PDZ FP-1, CAL PDZ FP-2)
CO[C@H]1CN(C)C(=O)c2cc(NC(=O)NC(C)C)ccc2OC[C@@H](C)N(CCC(F)(F)F)C[C@@H]1C	none (no result: PDI inh, RAD52 anneal inh, ERp5 inh, CAL PDZ FP-1, CAL PDZ FP-2)
Cn1c(NCCN2CCCC2)nc2cc(-c3ccccc3)sc2c1=O	RAD52 anneal inh 52, RAD54 branch inconclusive (no result: CAL PDZ FP-1, CAL PDZ FP-2) | DNA binding inactive | RAD52 DNA ctr inactive
CCOc1ccc(Nc2c3ccccc3nc3ccccc23)cc1	RAD52 anneal inh 85, RAD54 branch 106 | DNA binding 27µM | RAD52 DNA ctr inactive
CCc1ccc2nc3nc(C)cc(C)c3c(N)c2c1	RAD52 anneal inh 83, RAD54 branch 88 | DNA binding inactive | RAD52 DNA ctr inactive
CN(C)CCCNc1c2ccccc2nc2ccccc12	RAD52 anneal inh 87, RAD54 branch 99 (no result: CAL PDZ FP-2) | DNA binding 7.6µM | RAD52 DNA ctr 9.3µM
O=C(CN1CCOCC1)NCC[C@@H]1CC[C@H](NS(=O)(=O)c2ccc(F)cc2)[C@@H](CO)O1	none (no result: PDI inh, RAD52 anneal inh, CAL PDZ FP-1, CAL PDZ FP-2)
O=C(C[C@@H]1C[C@H]2c3cc(NC(=O)NC4CCCC4)ccc3O[C@H]2[C@H](CO)O1)NCc1ccc(Oc2ccccc2)cc1	none (no result: PDI inh, CAL PDZ FP-1, CAL PDZ FP-2)
CCCN(CCC)CCNC(=O)c1cc2c(-c3ccc(Cl)cc3)nn(C)c2s1	RAD52 anneal inh 52, RAD54 branch 61 | DNA binding inactive | RAD52 DNA ctr inactive
C[C@@H]1CCCCO[C@@H](CN(C)Cc2ccncc2)[C@@H](C)CN([C@H](C)CO)C(=O)c2cc(NC(=O)c3ccncc3)ccc2O1	none (no result: PDI inh, CAL PDZ FP-1, CAL PDZ FP-2)
N#Cc1ccc2c(c1)nc1ccccn12	none (no result: RAD54 branch)
CN(C)CCCNc1cc(-c2ccccc2)nc2cc(-c3cccc(F)c3)nn12	RAD52 anneal inh 67, RAD54 branch 90 | DNA binding inactive | RAD52 DNA ctr inactive
CN(C)CCNc1ncnc2sc(-c3ccccc3)cc12	RAD52 anneal inh 59, RAD54 branch 67 | DNA binding inactive | RAD52 DNA ctr inactive
OC(CN1CCCCC1)Cn1c2ccc(Cl)cc2c2cc(Cl)ccc21 (centres undefined)	RAD52 anneal inh 59, RAD54 branch 55 | DNA binding inactive | RAD52 DNA ctr inactive
c1ccc(CNc2c3ccccc3nc3ccccc23)cc1	RAD52 anneal inh 84, RAD54 branch 83 | DNA binding 29µM | RAD52 DNA ctr inconclusive
CCCN1[C@@H]2Cn3c(ccc(-c4ccncc4)c3=O)[C@H]1[C@@H](C(=O)NCCc1cn(C)cn1)[C@@H]2CO	none (no result: PDI inh, CAL PDZ FP-1, CAL PDZ FP-2)
C/C=C/c1ccc([C@H]2[C@@H](CO)N(C(=O)C3CCC3)C23CN(S(=O)(=O)CC)C3)cc1	none (no result: PDI inh, RAD54 branch, CAL PDZ FP-1, CAL PDZ FP-2)
COCC(=O)N[C@@H]1C=C[C@H](CC(=O)NCc2ccc(Cl)cc2)O[C@H]1CO	none (no result: PDI inh, CAL PDZ FP-1, CAL PDZ FP-2)
Cc1[nH]ccc2cc3nc4ccccc4c3cc12	RAD52 anneal inh 101, RAD54 branch 83 (no result: CAL PDZ FP-1, CAL PDZ FP-2) | DNA binding inactive | RAD52 DNA ctr inconclusive
Cc1ccc2nc(Cl)c3cc(C(=O)NCCCN4CCCC4)sc3c2c1	RAD52 anneal inh 79, RAD54 branch 79 | DNA binding inactive | RAD52 DNA ctr 48µM
COc1cccc(-c2cc(NC=O)c3ncc(-c4cccc(C(=O)NCCN(C)C)c4)n3c2)c1	RAD52 anneal inh 94, RAD54 branch 81 (no result: CAL PDZ FP-1, CAL PDZ FP-2) | DNA binding inactive | RAD52 DNA ctr inactive
COc1ccc(CN(C)C[C@@H]2OCCCC[C@@H](C)Oc3ccc(NC(=O)Nc4ccc(F)cc4)cc3C(=O)N([C@H](C)CO)C[C@H]2C)cc1	none (no result: PDI inh, CAL PDZ FP-1, CAL PDZ FP-2)
COc1cccc(-c2cc3nc(NCCN4CCCC4)n(C)c(=O)c3s2)c1	RAD52 anneal inh 89, RAD54 branch 70 (no result: CAL PDZ FP-1, CAL PDZ FP-2) | DNA binding inactive | RAD52 DNA ctr inactive
O=C(CC1SCCNC1=O)Nc1cccc(Cl)c1 (centres undefined)	none (no result: RAD52 anneal inh, ERp5 inh)
N=c1c(C(=O)NCCN2CCOCC2)cc2c(=O)n3ccccc3nc2n1CCCN1CCOCC1	RAD52 anneal inh 77, RAD54 branch 57 | DNA binding inactive | RAD52 DNA ctr inactive
CCCCN(CC)CCNC(=O)c1cc2c(-c3ccc(Cl)cc3)nn(C)c2s1	RAD52 anneal inh 50, RAD54 branch 82 | DNA binding inactive | RAD52 DNA ctr inactive
CCN1C(=O)CC(c2ccccc2)N(C2CCCC2)c2nc(Nc3ccc(C(=O)NC4CCN(C)CC4)cc3OC)ncc21 (centres undefined)	none (no result: RAD52 anneal inh, ERp5 inh)
CCCN(CCC)CCNC(=O)c1cc2c(-c3ccccc3F)nn(C)c2s1	none (no result: RAD54 branch)
O=C(N[C@@H]1CC[C@H](CC(=O)N2CCOCC2)O[C@@H]1CO)c1ccccn1	none (no result: PDI inh, CAL PDZ FP-1, CAL PDZ FP-2)
CC(=O)Nc1cc(-c2ccc(N3CCN(C)CC3)cc2)cn2c(-c3ccc(S(C)(=O)=O)cc3)cnc12	RAD52 anneal inh 73, RAD54 branch 104 (no result: CAL PDZ FP-1, CAL PDZ FP-2) | DNA binding inactive | RAD52 DNA ctr inactive
COc1ccccc1CN1CCNC(=O)C1CC(=O)NCc1csc(C)n1 (centres undefined)	none (no result: RAD54 branch)
COc1cc(NC(=O)c2cc(-c3ccc4c(c3)OCO4)on2)cc(OC)c1OC	none

Screens (PubChem BioAssay)
